The values below come from paper PMC3759818 (Pharmaceutical research, 2009).

Several values for one entry are separate records, joined by “and”; a condition that tells them apart may be missing. Equal values may be shown once. Entries after “also recorded” stand apart in the source; their conditions may differ.

One data set concerns BxPC-3 cells. The experiment in a line: PGE2 immunoassay in conditioned medium of BxPC-3 cells. The following applies: 1 or 4 μM, 24 h, vs untreated control. In kind it is cell-based, human.
In a further data set the test system is NF-κB. In kind it is cell-based, human. The following applies: MIAPaCa-2 cells, EMSA. A general note: In EMSA bound probe runs differently from free probe, usually more slowly.
A short description of data set [1]: DPPH radical scavenging assay. The class given is biochemical. Particulars: read-out: IC50, DPPH radical scavenging; data not shown.
Data set [2] concerns COX-2 positive BxPC-3 pancreatic cancer cells. Particulars: BxPC-3 cells, MTT assay; cited from earlier work. In general terms: Formazan colour is commonly taken as a measure of viable cells.
Data set [3] can be described thus: Serum pharmacokinetics in mice after single intragastric dose. The class given is in vivo. The method, boiled down: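 Female ICR-SCID mice, 7–8 weeks old, 18 per compound, got a single oral 250 mg/kg dose in sesame oil by intragastric tube. Two mice were killed at 0–24 h (nine time points). Cardiac blood was clotted and serum stored at −80°C, then ethyl acetate-extracted with zileuton internal standard and assayed by LC-MS/MS. Cmax was read from the curve. AUClast used linear (rising) and log (falling) trapezoids in non-compartmental analysis. Values are means of two mice.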

A further data set is described as follows: Water solubility. The class given is physicochemical. The following applies: data not shown.
A further data set deals with MIAPaCa-2 cells. The experiment in a line: PGE2 immunoassay in conditioned medium of MIAPaCa-2 cells. In kind it is cell-based, human. Particulars: 1 or 4 μM, 24 h, vs untreated control.
Data set [4] can be described thus: Pancreas pharmacokinetics in mice after single intragastric dose. In kind it is in vivo. The procedure, abridged:
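Female ICR-SCID mice, 7–8 weeks old, 18 per compound, got a single 250 mg/kg dose in sesame oil by intragastric intubation. Two mice were killed at 0, 1, 2, 4, 6, 8, 12, 16 and 24 h. Pancreas was PBS-washed, blotted, weighed, frozen at −80°C, then homogenized in 5 volumes ice-cold 0.9% saline. Homogenate was ethyl acetate-extracted with zileuton internal standard and assayed by LC-MS/MS. Values are means of two mice.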

For data set [5] the following is noted: serum, oral 1 g/kg body weight, mouse; cited from earlier work.
The mark [6] stands for this setting: single intragastric 250 mg/kg, mice, mean from two mice.
Where [7] appears, read: pancreas, single intragastric 250 mg/kg, mice, mean from two mice.
[8] abbreviates: female, ICR-SCID, mouse, po, 250 mg/kg.
[9] abbreviates: female, ICR-SCID, mouse, pancreas, po, 250 mg/kg.

In general, IC50 refers to the concentration needed to halve the response being measured. The term Cmax denotes the highest concentration seen after dosing. What is called Tmax is the time at which the peak concentration occurs. As to `COc1cc(/C=C/C(=O)C(=Cc2ccc(F)c(F)c2)C(=O)/C=C/c2ccc(O)c(OC)c2)ccc1O` [CDF], the “PGE2 level in conditioned medium” value in the data set on BxPC-3 cells is listed as “significant decrease; also recorded: significant reduction”. In addition, the “NF-κB DNA-binding activity” value with NF-κB was “the effect was more pronounced with a low concentration of CDF”. In addition, the IC50 in data set [1] came to 0.05 µM. Moreover, the “IC50, anti-proliferative activity” value in data set [2] was “low IC50 value”. Moreover, in [3] (oral 250 mg/kg, mice), the “Systemic drug level (serum AUClast) relative to Curcumin” value came to 2.7 fold. For the same compound, in data set [3] (setting [6]), the AUClast came out at 1.22 µg·h/mL, the Clast is 0.04 µg/mL, the highest concentration (Cmax) came to 0.21 µg/mL and the Tlast turned out to be 16.0 h. Further, the Tmax in data set [3] (setting [6]) came to 8.0 h. In addition, the “Water solubility relative to Curcumin” value in “Water solubility” stood at 8.4 fold. For the same compound, the “PGE2 level in conditioned medium” value with MIAPaCa-2 cells is given as “significant decrease; also recorded: substantial reduction”. The “Cmax in pancreas relative to serum” value in data set [4] (at 8 h, oral 250 mg/kg, mice) worked out at 44.5 fold. Besides, the “Cmax in pancreas relative to Curcumin” value in data set [4] (pancreas, oral 250 mg/kg, mice) was found to be 4.3 fold. Besides, the “AUClast (concentration) in pancreas relative to Curcumin” value in data set [4] (pancreas, oral 250 mg/kg, mice, 250 mg/kg) is 10 fold and 10.6 fold. In data set [4] (setting [7]), this compound had an AUClast of 36.56 µg·h/g, a Clast of 0.04 µg/g, a Cmax of 9.35 µg/g and a Tlast of 12.0 h. Moreover, the Tmax in data set [4] (setting [7]) is 8.0 h.

In the case of `COc1cc(/C=C/C(=O)CC(=O)/C=C/c2ccc(O)c(OC)c2)ccc1O` [Curcumin, diferuloylmethane, reference compound], the results for the “PGE2 level in conditioned medium” value in the data set with BxPC-3 cells and in the data set with MIAPaCa-2 cells were “such results were not found; also recorded: no significant change” and “significant decrease; also recorded: substantial reduction”, respectively. For the same compound, the “NF-κB DNA-binding activity” value in the data set with NF-κB was “caused down-regulation of NF-κB”. Moreover, in data set [1], the IC50 is 35 µM. Also, in [5], the “Time of Cmax” value is reported as 1 h. In addition, the Cmax was found to be 0.22 µg/mL in data set [3] (setting [8]) and 2.15 µg/g in data set [4] (setting [9]). For the same compound, the Tmax in [3] (setting [8]) and in [4] (setting [9]) was 1 h in each case. The Tlast in [3] (setting [6]) was 8 h and 8.0 h; in data set [4] (setting [7]), 16.0 h. Further, the AUClast in [4] (setting [7]) turned out to be 3.46 µg·h/g.
